What was measured:
Canis familiaris [1] = species: Canis familiaris; experiment: (§1) Intraurethral pressure (IUP) in Beagle dogs values are expressed as pseudo pA2 values.; type: functional, Canis lupus familiaris, Urethra
Rattus norvegicus [2] = species: Rattus norvegicus; experiment: Antagonist dissociation constant in rat vas deferens, number of determinations => 3.; details: read-out: pA2 (converted)
Rattus norvegicus [3] = species: Rattus norvegicus; experiment: Antagonist dissociation constant in rat spleen, number of determinations => 3.; details: read-out: pA2 (converted)
Rattus norvegicus [4] = species: Rattus norvegicus; experiment: Pseudo ED50 in Spontaneously Hypertensive Rat (SHR) model. Number determinations => 3.; type: functional
How it was run: (§2)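 Male SHR (300-325 g), briefly anesthetized with Penthrane, catheterized in femoral artery (MAP) and vein (dosing). After 2.5 h recovery and a 30 min predose control period, one iv antagonist dose per rat in an ascending paradigm; MAP and HR recorded over 60 min. Trapezoidal AUC of percent change in MAP (T60 AUC); ED50 is the dose lowering MAP by 50% of normotensive.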

Rattus norvegicus [5] = species: Rattus norvegicus; experiment: Determination Pseudo pED50 in Spontaneously Hypertensive Rat (SHR) model; type: functional; how it was run: as §2
Rattus norvegicus [6] = species: Rattus norvegicus; experiment: Antagonist dissociation constant in rat vas deferens; details: read-out: pA2 (converted)
Rattus norvegicus [7] = species: Rattus norvegicus; experiment: Antagonist dissociation constant in rat spleen; details: read-out: pA2 (converted)
Canis familiaris [8] = species: Canis familiaris; experiment: as §1; details: Canis lupus familiaris, Urethra, read-out: pA2 (converted)
[9] = target: T1, Alpha-1A adrenergic receptor (Rattus norvegicus, UniProt P43140); experiment: In vitro binding affinity using [3H]prazosin as radioligand against adrenoceptor alpha 1A
T1 sequence (P43140 whole entry): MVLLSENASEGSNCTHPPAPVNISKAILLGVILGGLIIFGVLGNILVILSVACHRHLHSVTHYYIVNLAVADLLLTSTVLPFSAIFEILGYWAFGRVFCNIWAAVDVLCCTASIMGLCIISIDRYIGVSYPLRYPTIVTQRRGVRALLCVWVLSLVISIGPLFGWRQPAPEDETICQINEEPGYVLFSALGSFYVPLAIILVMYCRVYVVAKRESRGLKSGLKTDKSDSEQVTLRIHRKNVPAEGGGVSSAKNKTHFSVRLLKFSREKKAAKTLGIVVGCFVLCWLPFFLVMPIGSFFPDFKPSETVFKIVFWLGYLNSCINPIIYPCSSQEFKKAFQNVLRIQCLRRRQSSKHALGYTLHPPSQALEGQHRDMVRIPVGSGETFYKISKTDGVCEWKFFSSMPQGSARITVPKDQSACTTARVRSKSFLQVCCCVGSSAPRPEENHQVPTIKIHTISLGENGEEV
How it was run: (§3)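 Binding to pharmacologically defined α1A site in rat submaxillary gland membranes; [3H]-prazosin ~200 pM, nonspecific binding with 10^-5 M phentolamine (final); ~0.1 mg protein per tube in 50 mM Tris-HCl pH 7.4, 60 min at 25 °C.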

[10] = target: T2, Alpha-1B adrenergic receptor (Mesocricetus auratus, UniProt P18841); experiment: In vitro binding affinity using [3H]prazosin as radioligand against adrenoceptor alpha 1b expressed in LTK cell; type: cell-based
T2 sequence (P18841 whole entry): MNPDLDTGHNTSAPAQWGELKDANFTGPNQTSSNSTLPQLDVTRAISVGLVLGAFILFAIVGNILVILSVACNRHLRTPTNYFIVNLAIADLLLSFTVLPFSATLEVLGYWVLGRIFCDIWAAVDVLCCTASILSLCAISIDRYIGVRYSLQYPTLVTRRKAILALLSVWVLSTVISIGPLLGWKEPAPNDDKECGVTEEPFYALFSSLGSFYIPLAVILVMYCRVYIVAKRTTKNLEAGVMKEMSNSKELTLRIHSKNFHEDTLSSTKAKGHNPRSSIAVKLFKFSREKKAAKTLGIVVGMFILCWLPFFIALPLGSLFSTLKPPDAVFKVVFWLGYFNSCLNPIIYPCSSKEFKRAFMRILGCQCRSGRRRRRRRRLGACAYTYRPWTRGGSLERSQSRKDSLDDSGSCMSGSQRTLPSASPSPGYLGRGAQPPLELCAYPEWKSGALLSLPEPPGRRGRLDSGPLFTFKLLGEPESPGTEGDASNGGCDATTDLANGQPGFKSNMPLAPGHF
How it was run: (§4)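 Membranes from mouse LTK- fibroblasts stably expressing cloned hamster α1B or rat α1D, grown in roller bottles, frozen in liquid N2 and stored at -70 °C. Incubated with [3H]-prazosin ~200 pM, ~0.1 mg protein per tube, in 50 mM Tris-HCl pH 7.4 for 60 min at 25 °C; nonspecific binding defined by 10^-5 M phentolamine (final).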

[11] = target: T3, Alpha-1D adrenergic receptor (Rattus norvegicus, UniProt P23944); experiment: In vitro binding affinity using [3H]prazosin as radioligand against adrenoceptor alpha 1d expressed in LTK cell; type: cell-based; how it was run: as §4
T3 sequence (P23944 whole entry): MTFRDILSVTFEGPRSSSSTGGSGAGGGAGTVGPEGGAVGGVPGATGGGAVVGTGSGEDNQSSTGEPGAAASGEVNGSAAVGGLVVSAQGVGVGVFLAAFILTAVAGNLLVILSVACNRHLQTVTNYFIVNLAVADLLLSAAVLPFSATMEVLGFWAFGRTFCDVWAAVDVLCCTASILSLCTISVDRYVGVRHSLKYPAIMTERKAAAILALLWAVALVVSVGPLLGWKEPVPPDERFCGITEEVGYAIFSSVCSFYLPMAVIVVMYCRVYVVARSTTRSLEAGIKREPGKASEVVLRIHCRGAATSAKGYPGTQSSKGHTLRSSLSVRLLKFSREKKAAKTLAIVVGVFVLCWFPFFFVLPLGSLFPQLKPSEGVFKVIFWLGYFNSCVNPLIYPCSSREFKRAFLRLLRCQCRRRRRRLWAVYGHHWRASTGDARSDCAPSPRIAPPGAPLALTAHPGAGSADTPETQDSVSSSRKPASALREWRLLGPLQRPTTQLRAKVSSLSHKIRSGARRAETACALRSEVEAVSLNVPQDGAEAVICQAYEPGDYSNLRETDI

Canis familiaris [12] = species: Canis familiaris; experiment: Antagonist dissociation constant in dog prostate, number of determinations => 3.; details: Canis lupus familiaris, Prostate gland; read-out: pA2 (converted)
[13] = target: T3, Alpha-1D adrenergic receptor; experiment: In vitro binding affinity using [3H]prazosin as radioligand against alpha-1D adrenergic receptor expressed in LTK cell; type: cell-based; how it was run: as §4
[14] = target: T2, Alpha-1B adrenergic receptor; experiment: In vitro binding affinity using [3H]prazosin as radioligand against alpha-1B adrenergic receptor expressed in LTK cell; type: cell-based; how it was run: as §4
Canis familiaris [15] = species: Canis familiaris; experiment: Antagonist dissociation constant in dog prostate; details: Canis lupus familiaris, Prostate gland, read-out: pA2 (converted)
Rattus norvegicus [16] = species: Rattus norvegicus; experiment: Pseudo ED50 in Spontaneously Hypertensive Rat (SHR) model; type: functional; how it was run: as §2
[17] = target: T1, Alpha-1A adrenergic receptor; experiment: In vitro binding affinity using [3H]prazosin as radioligand against alpha-1A adrenergic receptor; how it was run: as §3
Cricetulus griseus = species: Cricetulus griseus; experiment: Ratio between Ki(alpha-1b)/Ki(alpha1A)
Rattus norvegicus [18] = species: Rattus norvegicus; experiment: Determination of Pseudo pED50 in Spontaneously Hypertensive Rat (SHR) model. Number determinations => 3.; type: functional; how it was run: as §2

Row | Ki [10] [nM] | Ki [13] [nM] | Ki [14] [nM] | Ki [17] [nM] | Selectivity ratio (Cricetulus griseus) | SMILES | IUP (Canis familiaris [1]) | Kb (Rattus norvegicus [2]) [nM] | Kb (Rattus norvegicus [3]) [nM] | SHR (Rattus norvegicus [4]) | Kb (Rattus norvegicus [6]) [nM] | Kb (Rattus norvegicus [7]) [nM] | Kb (Canis familiaris [8]) [nM] | further results
1 | 4.15 |  |  |  |  | COc1cccc2c1CC[C@H]1CN(CCn3c(=O)[nH]c4c(sc5ccc(Cl)nc54)c3=O)C[C@@H]21 |  |  |  |  |  |  |  | Ki [9]: 0.38 nM; Ki [11]: 0.61 nM
2 |  | 0.51 | 3.39 |  |  | COc1cccc2c1CC[C@H]1CN(CCn3c(=O)[nH]c4c(sc5cccnc54)c3=O)C[C@@H]21 |  |  |  |  | 1.17 | 12.9 | 6.76 | Kb (Canis familiaris [15]): 0.776 nM; pED50 (Rattus norvegicus [16]): 5.33
3 |  | 6.6 | 35.8 | 3.3 | 10.8 | COc1cccc2c1CC[C@H]1CN(CCn3c(=O)[nH]c4c(sc5cccc(C#N)c54)c3=O)C[C@@H]21 |  |  |  |  |  |  |  | 
4 |  | 0.31 | 1.91 | 0.44 | 4.34 | COc1cccc2c1CC[C@H]1CN(CCn3c(=O)[nH]c4c(sc5ccc(Cl)cc54)c3=O)C[C@@H]21 |  |  |  |  |  |  |  | 

More lines, now with the values behind:

Row | SMILES | Ki [10] [nM] | Ki [13] [nM] | Ki [14] [nM] | Ki [17] [nM] | Selectivity ratio (Cricetulus griseus) | IUP (Canis familiaris [1]) | Kb (Rattus norvegicus [2]) [nM] | Kb (Rattus norvegicus [3]) [nM] | SHR (Rattus norvegicus [4]) | Kb (Rattus norvegicus [6]) [nM] | Kb (Rattus norvegicus [7]) [nM] | Kb (Canis familiaris [8]) [nM] | further results
5 | COc1cc2nc(N(C)CCCNC(=O)C3CCCO3)nc(N)c2cc1OC (stereo unspecified) [ALFUZOSIN] |  |  |  |  |  | 6.87 | 24.5 | 4.9 | 6.58 |  |  |  | 
6 | COc1cc2nc(N3CCN(C(=O)C4COc5ccccc5O4)CC3)nc(N)c2cc1OC (stereo unspecified) [DOXAZOSIN] |  |  |  |  |  |  |  |  |  | 2.04 | 0.309 | 75.9 | pED50 (Rattus norvegicus [5]): 6.5
7 | COc1cccc2c1CC[C@H]1CN(CCn3c(=O)[nH]c4c(sc5ncc(Cl)nc54)c3=O)C[C@@H]21 | 35.1 |  |  |  |  | 8.28 | 1.1 | 44.7 | 4.77 |  |  |  | Ki [9]: 0.69 nM; Kb (Canis familiaris [12]): 0.447 nM; Ki [11]: 3.83 nM
8 | COc1cc2nc(N3CCN(C(=O)C4CCCO4)CC3)nc(N)c2cc1OC (stereo unspecified) [TERAZOSIN] |  |  |  |  |  | 7.02 |  | 2.51 | 6.64 |  |  |  | 
9 | CCOc1ccccc1OCCN[C@H](C)Cc1ccc(OC)c(S(N)(=O)=O)c1 [TAMSULOSIN] | 0.2 |  |  |  |  | 8.87 | 0.339 | 0.204 | 7.33 |  |  |  | 
10 | COc1cccc2c1CC[C@H]1CN(CCn3c(=O)[nH]c4c(sc5ncccc54)c3=O)C[C@@H]21 |  | 0.69 | 6.12 | 0.59 | 10.4 |  |  |  |  | 2.24 | 16.2 | 5.62 | Kb (Canis familiaris [15]): 1.66 nM; pED50 (Rattus norvegicus [18]): 5.35

Reference: ChEMBL document CHEMBL1132919, “Structure-activity studies for a novel series of tricyclic substituted hexahydrobenz[e]isoindole alpha(1A) adrenoceptor antagonists as potential agents for the symptomatic treatment of benign prostatic hyperplasia (BPH)” (J Med Chem, 2000)
